# Data taken from ChEMBL document CHEMBL4033712, “Synthesis and biological evaluation of new C-12(α/β)-(N-) sulfamoyl-phenylamino-14-deoxy-andrographolide derivatives as potent anti-cancer agents” (Bioorg Med Chem Lett, 2017).
# How the values were obtained:
# Format in all cases: functional
# SF-539 [1] = assay: Growth inhibition of human SF539 cells incubated for 48 hrs by sulforhodamine B assay; settings: SF-539, 48 h
# In short: (§1)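 NCI 60 human tumour cell line panel, five-dose study at 0.01, 0.1, 1, 10 and 100 µM, 48 h incubation. Sulforhodamine B protein-binding dye end point. GI50 (50% decrease in net cell growth), TGI (total growth inhibition) and LC50 (net 50% loss of initial cells) read from log concentration versus % growth inhibition curves.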
# KM12 = assay: Growth inhibition of human KM12 cells incubated for 48 hrs by sulforhodamine B assay; settings: KM12, 48 h
# In short: (§2)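 NCI-60 five-dose screen at 0.01, 0.1, 1, 10 and 100 µM, 48 h incubation, sulforhodamine B end point. GI50 (50% decrease in net growth), TGI (total growth inhibition) and LC50 (net 50% loss of initial cells) taken from log concentration versus % growth inhibition curves.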
# IGROV-1 = assay: Growth inhibition of human IGROV1 cells incubated for 48 hrs by sulforhodamine B assay; settings: IGROV-1, 48 h; in short: as §2
# SF-268 = assay: Growth inhibition of human SF268 cells incubated for 48 hrs by sulforhodamine B assay; settings: SF-268, 48 h; in short: as §1
# MDA-MB-231 = assay: Growth inhibition of human MDA-MB-231 cells incubated for 48 hrs by sulforhodamine B assay; settings: MDA-MB-231, 48 h; in short: as §2
# SK-OV-3 = assay: Growth inhibition of human SKOV3 cells incubated for 48 hrs by sulforhodamine B assay; settings: SK-OV-3, 48 h; in short: as §1
# UACC-62 = assay: Growth inhibition of human UACC62 cells incubated for 48 hrs by sulforhodamine B assay; settings: UACC-62, 48 h; in short: as §1
# SNB-75 = assay: Growth inhibition of human SNB75 cells incubated for 48 hrs by sulforhodamine B assay; settings: SNB-75, 48 h; in short: as §1
# SK-MEL-5 = assay: Growth inhibition of human SK-MEL-5 cells incubated for 48 hrs by sulforhodamine B assay; settings: SK-MEL-5, 48 h; in short: as §1
# NCI-H23 = assay: Growth inhibition of human NCI-H23 cells incubated for 48 hrs by sulforhodamine B assay; settings: NCI-H23, 48 h; in short: as §2
# MCF7 = assay: Growth inhibition of human MCF7 cells incubated for 48 hrs by sulforhodamine B assay; settings: MCF7, 48 h; in short: as §2
# DU-145 = assay: Growth inhibition of human DU145 cells incubated for 48 hrs by sulforhodamine B assay; settings: DU-145, 48 h; in short: as §2
# MDA-MB-435 = assay: Growth inhibition of human MDA-MB-435 cells incubated for 48 hrs by sulforhodamine B assay; settings: MDA-MB-435, 48 h; in short: as §2
# A549 = assay: Growth inhibition of human A549/ATCC cells incubated for 48 hrs by sulforhodamine B assay; settings: A549, 48 h; in short: as §2
# HCT-15 = assay: Growth inhibition of human HCT15 cells incubated for 48 hrs by sulforhodamine B assay; settings: HCT-15, 48 h; in short: as §2
# UO-31 = assay: Growth inhibition of human UO31 cells incubated for 48 hrs by sulforhodamine B assay; settings: UO-31, 48 h; in short: as §1
# HCT-116 = assay: Growth inhibition of human HCT116 cells incubated for 48 hrs by sulforhodamine B assay; settings: HCT-116, 48 h; in short: as §2
# HOP-92 = assay: Growth inhibition of human HOP92 cells incubated for 48 hrs by sulforhodamine B assay; settings: HOP-92, 48 h; in short: as §2
# MOLT-4 = assay: Growth inhibition of human MOLT4 cells incubated for 48 hrs by sulforhodamine B assay; settings: MOLT-4, 48 h; in short: as §2
# HCC 2998 = assay: Growth inhibition of human HCC2998 cells incubated for 48 hrs by sulforhodamine B assay; settings: HCC 2998, 48 h; in short: as §2
# SK-MEL-28 = assay: Growth inhibition of human SK-MEL-28 cells incubated for 48 hrs by sulforhodamine B assay; settings: SK-MEL-28, 48 h; in short: as §1
# SN12C = assay: Growth inhibition of human SN12C cells incubated for 48 hrs by sulforhodamine B assay; in short: as §1
# SF-539 [2] = assay: Anticancer activity against human SF539 cells assessed as cell growth at 10 uM after 48 hrs by sulforhodamine B assay relative to control; settings: SF-539, 48 h, read-out: Activity
# In short: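 Single-dose NCI-60 panel screen: compound added at 10 µM and the culture incubated 48 h. The end point was read by protein staining with sulforhodamine B. The value is percent growth of treated cells relative to untreated control cells, reported as a mean graph across the panel.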
# NCI-H226 = assay: Growth inhibition of human NCI-H226 cells incubated for 48 hrs by sulforhodamine B assay; settings: NCI-H226, 48 h; in short: as §2
# COLO 205 = assay: Growth inhibition of human COLO205 cells incubated for 48 hrs by sulforhodamine B assay; settings: COLO 205, 48 h; in short: as §2
# NCI/ADR-RES = assay: Growth inhibition of human NCI/ADR-RES cells incubated for 48 hrs by sulforhodamine B assay; in short: as §2
# HOP-62 = assay: Growth inhibition of human HOP62 cells incubated for 48 hrs by sulforhodamine B assay; settings: HOP-62, 48 h; in short: as §2
# RPMI-8226 = assay: Growth inhibition of human RPMI8226 cells incubated for 48 hrs by sulforhodamine B assay; settings: RPMI-8226, 48 h; in short: as §1
# [3] = read-out: LC50 (the source's name)
smiles,measurement,setting,value
C=C1CC[C@@H]2[C@](C)(COC(C)=O)[C@H](OC(C)=O)CC[C@@]2(C)[C@H]1CC(Nc1ccc(S(=O)(=O)Nc2nccc(C)n2)cc1)C1=CCOC1=O (some centres not stated),GI50,SF-539 [1],2.07 µM
same,TGI,SF-539 [1],4.73 µM
same,CC50,SF-539 [1]; [3],12.4 µM
same,GI50,KM12,4.59 µM
same,TGI,KM12,16.4 µM
same,CC50,KM12; [3],44.4 µM
same,GI50,IGROV-1,3.62 µM
same,TGI,IGROV-1,13.6 µM
same,CC50,IGROV-1; [3],45.5 µM
same,GI50,SF-268,6.19 µM
same,TGI,SF-268,20.9 µM
same,CC50,SF-268; [3],54.2 µM
same,GI50,MDA-MB-231,3.62 µM
same,LC50 (concentration giving net 50% loss of initial cells),MDA-MB-231,40.5 µM
same,TGI,MDA-MB-231,10.2 µM
same,GI50,SK-OV-3,12.7 µM
same,TGI,SK-OV-3,25.3 µM
same,CC50,SK-OV-3; [3],50.3 µM
same,GI50,UACC-62,2.38 µM
same,TGI,UACC-62,7.12 µM
same,CC50,UACC-62; [3],30.3 µM
same,GI50,SNB-75,2.69 µM
same,TGI,SNB-75,14.9 µM
same,CC50,SNB-75; [3],38.6 µM
same,GI50,SK-MEL-5,3.79 µM
same,TGI,SK-MEL-5,14 µM
same,CC50,SK-MEL-5; [3],41.2 µM
same,GI50,NCI-H23,3.78 µM
same,TGI,NCI-H23,16 µM
same,CC50,NCI-H23; [3],50.6 µM
same,GI50,MCF7,2.27 µM
same,TGI,MCF7,12.5 µM
same,CC50,MCF7; [3],> 100 µM
same,GI50,DU-145,3.36 µM
same,TGI,DU-145,11.8 µM
same,CC50,DU-145; [3],34.9 µM
same,GI50,MDA-MB-435,2.92 µM
same,TGI,MDA-MB-435,10.4 µM
same,CC50,MDA-MB-435; [3],34.2 µM
same,GI50,A549,8.19 µM
same,TGI,A549,21.9 µM
same,CC50,A549; [3],52.2 µM
same,GI50,HCT-15,1.79 µM
same,TGI,HCT-15,4.24 µM
same,CC50,HCT-15; [3],10.2 µM
same,GI50,UO-31,2.91 µM
same,LC50 (concentration giving net 50% loss of initial cells),UO-31,33.3 µM
same,TGI,UO-31,10.6 µM
same,GI50,HCT-116,1.6 µM
same,TGI,HCT-116,3.56 µM
same,CC50,HCT-116; [3],7.96 µM
same,GI50,HOP-92,6.24 µM
same,TGI,HOP-92,18.9 µM
same,CC50,HOP-92; [3],44.5 µM
same,GI50,MOLT-4,3.22 µM
same,TGI,MOLT-4,17.9 µM
same,CC50,MOLT-4; [3],> 100 µM
same,GI50,HCC 2998,4.98 µM
same,TGI,HCC 2998,17.9 µM
same,CC50,HCC 2998; [3],48.1 µM
same,GI50,SK-MEL-28,2.83 µM
same,LC50 (50% net cell kill),SK-MEL-28,36.3 µM
same,TGI,SK-MEL-28,10.1 µM
same,GI50,SN12C,2.64 µM
same,TGI,SN12C,6.17 µM
same,CC50,SN12C; [3],81.2 µM
same,growth at 10 µM,SF-539 [2],-62.7%
same,GI50,NCI-H226,2.33 µM
same,TGI,NCI-H226,5.91 µM
same,CC50,NCI-H226; [3],> 100 µM
same,GI50,COLO 205,2.09 µM
same,TGI,COLO 205,4.66 µM
same,CC50,COLO 205; [3],11.9 µM
same,GI50,NCI/ADR-RES,2.94 µM
same,LC50 (concentration giving net 50% loss of initial cells),NCI/ADR-RES,> 100 µM
same,TGI,NCI/ADR-RES,13.5 µM
same,GI50,HOP-62,10.3 µM
same,TGI,HOP-62,22.5 µM
same,CC50,HOP-62; [3],49.3 µM
same,GI50,RPMI-8226,1.95 µM
same,TGI,RPMI-8226,6.84 µM
same,CC50,RPMI-8226; [3],> 100 µM
